AHR act: AHR activators, primary screen, cell-based, luminescence, luciferase reporter, human; Aryl hydrocarbon receptor (Homo sapiens), P35869; AHR-responsive luciferase reporter cells; activation, % at 5 µM; 2.5% of 320,000 active; AID 2796, 2010; in the data active = activation above about 47%;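 note: 0% = vehicle wells and 100% = reference agonist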
Target sequence (P35869 whole entry, looked up): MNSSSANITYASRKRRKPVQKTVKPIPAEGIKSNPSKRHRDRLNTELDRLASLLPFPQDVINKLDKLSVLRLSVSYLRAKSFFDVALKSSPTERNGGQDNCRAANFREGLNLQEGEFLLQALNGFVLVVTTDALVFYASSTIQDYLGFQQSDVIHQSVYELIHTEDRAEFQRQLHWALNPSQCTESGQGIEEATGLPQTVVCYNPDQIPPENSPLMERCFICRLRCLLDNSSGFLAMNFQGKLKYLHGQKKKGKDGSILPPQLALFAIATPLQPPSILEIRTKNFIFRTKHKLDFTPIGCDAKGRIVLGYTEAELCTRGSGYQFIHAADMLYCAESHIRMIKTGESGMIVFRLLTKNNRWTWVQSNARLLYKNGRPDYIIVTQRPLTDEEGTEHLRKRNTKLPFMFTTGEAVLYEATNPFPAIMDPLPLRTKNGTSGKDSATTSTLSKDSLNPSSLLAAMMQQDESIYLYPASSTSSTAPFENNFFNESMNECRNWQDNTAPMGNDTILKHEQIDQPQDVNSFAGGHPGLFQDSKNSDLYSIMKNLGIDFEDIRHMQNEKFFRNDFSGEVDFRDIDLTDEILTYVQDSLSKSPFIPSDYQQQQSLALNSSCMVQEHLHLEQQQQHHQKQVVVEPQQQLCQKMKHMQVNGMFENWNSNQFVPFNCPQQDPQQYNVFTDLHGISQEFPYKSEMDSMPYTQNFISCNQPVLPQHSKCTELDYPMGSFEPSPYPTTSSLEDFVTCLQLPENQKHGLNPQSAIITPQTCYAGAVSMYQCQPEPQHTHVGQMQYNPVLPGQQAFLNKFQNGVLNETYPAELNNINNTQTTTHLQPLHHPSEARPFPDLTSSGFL
PERK inh: block of dimerizer-induced PERK translation repression, primary screen, PERK inhibitor project, CHO PERK-DD cells, SEAP luminescence, HTS | Eukaryotic translation initiation factor 2-alpha kinase 3 (Homo sapiens), Q9NZJ5 | CHO PERK-DD fusion, SEAP luminescence translation reporter | inhibition, % at 5.6 µM | 0.17% of 220,000 active | AID 1416, 2008;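 active = inhibition above the mean inhibition of all tested compounds plus 3 SD, set separately per screening campaign, cut at about 2.9% in these data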;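 note: PERK kinase domain activated by AP20187 dimerizer at 100 nM; 0% = DMSO with dimerizer and 100% = rapamycin at 8.4 µM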
STAT1 activator: STAT1 signaling activators, primary screen, cell-based, HTS, luciferase reporter. activation (% of control), % at 5.5 µM. NIH 3T3 STAT1-luciferase reporter, IFN-gamma, luminescence; 100% = IFN-gamma alone, no compound. 2.6% of 200,000 active;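 active = activation above the screen-wide mean activation plus 3 SD, cut at about 130% in these data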;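 note: raw ratio to IFN-gamma control signal so 100% means no change and 0% no light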
NF-kB neuron act: activators of NF-kB expression in neurons, primary screen, cell-based, HTS; human neuronal cells, NF-kB reporter expression; stronger effect = higher value; 1.6% of 190,000 active; fold change at 12.5 µM; in the data active = fold change above about 3.3
APP 5'UTR act: activators of APP 5'UTR luciferase reporter, primary screen, SH-SY5Y cells; SH-SY5Y APP 5'UTR luciferase reporter, luminescence; zero percent = DMSO vehicle wells; activation, % at 2 µM; 1% of 190,000 active;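 active = activation above a set limit, based on mean plus 3 SD of controls, cut at about 140% in these data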
MDM2 E3 inh: MDM2-luciferase reporter signal enhancers, primary screen, MDM2 E3 ligase inhibitor project, cell-based, luminescence, 1536-well | E3 ubiquitin-protein ligase Mdm2 (Homo sapiens), Q00987 | cell-based MDM2 ubiquitination luciferase reporter, 2 h; 0 = plate control, 100 = twice control, blank-subtracted | signal enhancement, % at 5 µM | 0.11% of 210,000 active | AID 1230, 2008;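 active = signal enhancement of 30% or more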;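 note: luminescence tracks abundance of the self-degrading MDM2-luciferase fusion protein; higher signal means inhibition of MDM2 E3 ligase activity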
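Material: Stable MDM2–luciferase fusion reporter cells | Amount: 2000 cells seeded into each well | Dosing: One concentration, 5 µM, with 0.2% DMSO | Incubation: 4 h cell settling then 2 h compound exposure, 37 °C | Measured by: Luciferase luminescence | Read-out basis: % enhancement relative to plate controls after blank subtraction | Benchmarks: Control and blank well means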
AHR act cf: AHR activators, confirmation, cell-based, luminescence, luciferase reporter, human; human cells, AHR-responsive luciferase reporter; 87% of 2,300 active; activation, % at 9 µM; shares compounds with AHR act; AID 2845, 2010; in the data active = activation above about 49%;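 note: HepG2 hepatoma cells carrying a DRE-driven firefly luciferase reporter; 0% = vehicle wells and 100% = reference agonist wells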
PXR counter: human PXR activators, counter-screen for AHR activator project, cell-based, luciferase luminescence; cell-based PXR reporter; 88% of 2,300 active; shares compounds with AHR act; activation, % at 11.6 µM; in the data active = activation above about 11%;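 note: human hepatoma DPX-2 cells expressing full-length human PXR; 0% = DMSO and 100% = reference agonist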
* hit, by the source's call; nt = no result shown. Compounds with a hit are over-represented: about 4.5% of the library has one in this group of screens.

SMILES | AHR act | PERK inh | STAT1 activator | NF-kB neuron act | APP 5'UTR act | MDM2 E3 inh | AHR act cf | PXR counter
O=[N+]([O-])c1ccc(C2=CSC3=NCCN23)cc1 | 1 | nt | nt | nt | nt | nt | nt | nt
Cc1nc2scc(-c3cccs3)c2c(=O)[nH]1 | -1 | 2 | 105 | 1.3 | 15 | -14 | nt | nt
COC(=O)c1ccccc1NC(=O)Nc1ccc2c(c1)OCO2 | 5 | 0 | 108 | 1.4 | 12 | 2 | nt | nt
Cc1cc(-c2ccc(F)cc2)nc2cc(C(N)=O)nn12 | 13 | 0 | 99 | 0.85 | -11 | -16 | nt | nt
COc1ccccc1CCC(=O)N(C)C1CCCN(Cc2ccccc2F)C1 (stereo unspecified) | 0 | nt | nt | nt | nt | nt | nt | nt
COCCCNc1nc(-c2ccc(Cl)cc2)nc2ccccc12 | 98* | nt | nt | nt | nt | nt | 91* | 30*
O=C(c1cc2ccccc2oc1=O)N1CCN(S(=O)(=O)c2ccccc2)CC1 | 0 | nt | nt | nt | nt | nt | nt | nt
O=C(COC(=O)Cc1ccc(Cl)cc1Cl)Nc1ccccc1OC(F)F | 0 | 0 | 94 | 1.2 | 3 | 4 | nt | nt
CC(Cc1cccs1)NC(=O)CCCn1nnnc1CN1CCOCC1 (stereo unspecified) | 0 | nt | nt | nt | nt | nt | nt | nt
COc1ccc(OC)c(S(=O)(=O)N2Cc3ccccc3CC2C(=O)Nc2nccs2)c1 (stereo unspecified) | 84* | 1 | 107 | 1.1 | 104 | 8 | 60* | 135*
Cn1nc(C(=O)Nc2cccc(Cl)c2)cc1C(=O)Nc1cccc(Cl)c1 | -4 | nt | nt | nt | nt | nt | nt | nt
Cc1cc(C)c(C)c(OCCn2ccnc2)c1 | 90* | nt | nt | nt | nt | nt | 54* | 14*
c1ccc(-c2noc(-c3ccc4c(c3)OCO4)n2)cc1 | 87* | 1 | 99 | 3.9* | 167* | -77 | 16 | 10
CCn1cnc2cc(NCc3ccc(Br)cc3)ccc21 | 107* | nt | nt | nt | nt | nt | 113* | 46*
Cc1ocnc1C(=O)Nc1ccc(Cl)cc1 | 104* | 1 | 131* | 1.8 | 28 | -9 | 66* | 25*
CC(=O)N1CCc2cc(S(=O)(=O)C(C)CC(=O)Nc3ccc(OC(F)(F)F)cc3)ccc21 (stereo unspecified) | 0 | nt | nt | nt | nt | nt | nt | nt
CCOC(=O)Cc1csc(SCC(=O)NC2CCC(C)CC2)n1 (stereo unspecified) | 1 | nt | nt | nt | nt | nt | nt | nt
CC(C)=NNc1nc(-c2ccccc2)cs1 | 102* | 0 | 118 | 1.1 | 19 | 11 | 107* | 15*
Cc1onc(-c2ccccc2Cl)c1C(=O)NC1CCCCCC1 | 0 | nt | nt | nt | nt | nt | nt | nt
C#Cc1ccc2c(c1)COc1c3ccccc3nn1-2 | 88* | nt | nt | nt | nt | nt | 62* | 25*
COc1cccc(-c2nc(-c3ccncc3)no2)c1 | 8 | nt | nt | nt | nt | nt | nt | nt
COc1ccc(OC)c(Nc2nc(NCCO)c3ccccc3n2)c1 | 88* | nt | nt | nt | nt | nt | 85* | 35*
C=CCn1c(=N)n(CC(=O)c2ccc(Br)cc2)c2ccccc21 | 86* | nt | nt | nt | nt | nt | 96* | 31*
O=C(CCc1c[nH]c2ccccc12)OCC(=O)N1CCN(S(=O)(=O)c2ccccc2)CC1 | -1 | nt | nt | nt | nt | nt | nt | nt

Assay outcomes from PubChem.
